Each block holds one compound with its values, some of them ahead of it. Activity calls are given as the source filed them. No cut-off for these calls is given here.
Columns and labels:
[1] = target: T1, Gamma-aminobutyric acid receptor subunit alpha-6/beta-3/delta (Rattus norvegicus) (UniProt P18506+P30191+P63079); assay: Displacement of [3H]EBOB from rat GABA-A receptor alpha6beta3delta expressed in HEK293 cell membranes at 10 uM after 90 mins by liquid scintillation counting analysis relative to control
Summary of the method: (§1)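 Crude membranes from HEK 293 cells transiently Ca-phosphate-transfected with rat subunit cDNAs, harvested at 48 h. Membranes (150-200 µg protein) incubated with 3 nM [3H]EBOB in 50 mM Tris/citrate pH 7.3 plus 0.2 M NaCl. Compound up to 10 µM, final DMSO 0.1%, no GABA, 90 min at 21 °C. Bound radioligand collected by GF/C filtration and counted by scintillation.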

[2] = target: T2, Gamma-aminobutyric acid receptor subunit alpha-6/beta-3 (Rattus norvegicus) (UniProt P30191+P63079); assay: Displacement of [3H]EBOB from rat GABA-A receptor alpha6beta3 expressed in HEK293 cell membranes at 10 uM after 90 mins by liquid scintillation counting analysis relative to control; summary of the method: as §1
[3] = target: T3, Gamma-aminobutyric acid receptor subunit alpha-6/beta-3/gamma-2 (Rattus norvegicus) (UniProt P18508+P30191+P63079); assay: Displacement of [3H]EBOB from rat GABA-A receptor alpha6beta3gamma2 expressed in HEK293 cell membranes at 10 uM after 90 mins by liquid scintillation counting analysis relative to control; summary of the method: as §1
[4] = target: T4, Gamma-aminobutyric acid receptor subunit alpha-6/beta-3/delta (Rattus norvegicus, UniProt P18506+P30191+P63079); assay: Displacement of [3H]EBOB from rat GABA-A receptor alpha6beta3delta expressed in HEK293 cell membranes after 90 mins by liquid scintillation counting analysis; summary of the method: as §1
[5] = target: Gamma-aminobutyric acid receptor subunit alpha-6/beta-2/delta (Rattus norvegicus, UniProt P18506+P30191+P63138); assay: Displacement of [3H]EBOB from rat GABA-A receptor alpha6beta2delta expressed in HEK293 cell membranes after 90 mins by liquid scintillation counting analysis; summary of the method: as §1
[6] = target: T3, Gamma-aminobutyric acid receptor subunit alpha-6/beta-3/gamma-2 (Rattus norvegicus); assay: Displacement of [3H]EBOB from rat GABA-A receptor alpha6beta3gamma2 expressed in HEK293 cell membranes up to 10 uM after 90 mins by liquid scintillation counting analysis relative to control; summary of the method: as §1
[7] = target: Gamma-aminobutyric acid receptor subunit alpha-6/beta-2/delta (Rattus norvegicus) (UniProt P18506+P30191+P63138); assay: Displacement of [3H]EBOB from rat GABA-A receptor alpha6beta2delta expressed in HEK293 cell membranes up to 10 uM after 90 mins by liquid scintillation counting analysis relative to control; summary of the method: as §1
[8] = target: T5, Gamma-aminobutyric acid receptor subunit alpha-1/beta-3/gamma-2 (Rattus norvegicus) (UniProt P18508+P62813+P63079); assay: Displacement of [3H]EBOB from rat GABA-A receptor alpha1beta3gamma2 expressed in HEK293 cell membranes at 20 uM after 90 mins by liquid scintillation counting analysis relative to control
[9] = target: T6, Gamma-aminobutyric acid receptor subunit alpha-1/beta-3/delta (Rattus norvegicus) (UniProt P18506+P62813+P63079); assay: Displacement of [3H]EBOB from rat GABA-A receptor alpha1beta3delta expressed in HEK293 cell membranes at 20 uM after 90 mins by liquid scintillation counting analysis relative to control
[10] = target: T7, Gamma-aminobutyric acid receptor subunit alpha-4/beta-3 (Rattus norvegicus) (UniProt P28471+P63079); assay: Displacement of [3H]EBOB from rat GABA-A receptor alpha4beta3 expressed in HEK293 cell membranes at 20 uM after 90 mins by liquid scintillation counting analysis relative to control
[11] = target: T8, Gamma-aminobutyric acid receptor subunit alpha-4/beta-3/gamma-2 (Rattus norvegicus) (UniProt P18508+P28471+P63079); assay: Displacement of [3H]EBOB from rat GABA-A receptor alpha4beta3gamma2 expressed in HEK293 cell membranes at 20 uM after 90 mins by liquid scintillation counting analysis relative to control
[12] = target: T9, Gamma-aminobutyric acid receptor subunit alpha-4/beta-3/delta (Rattus norvegicus) (UniProt P18506+P28471+P63079); assay: Displacement of [3H]EBOB from rat GABA-A receptor alpha4beta3delta expressed in HEK293 cell membranes at 20 uM after 90 mins by liquid scintillation counting analysis relative to control
[13] = target: T2, Gamma-aminobutyric acid receptor subunit alpha-6/beta-3 (Rattus norvegicus); assay: Displacement of [3H]EBOB from rat GABA-A receptor alpha6beta3 expressed in HEK293 cell membranes at 20 uM after 90 mins by liquid scintillation counting analysis relative to control
[14] = target: T2, Gamma-aminobutyric acid receptor subunit alpha-6/beta-3 (Rattus norvegicus); assay: (§2) Displacement of [3H]EBOB from rat GABA-A receptor alpha6beta3 expressed in HEK293 cell membranes after 90 mins in presence of GABA by liquid scintillation counting analysis
[15] = target: Gamma-aminobutyric acid receptor subunit alpha-6/beta-3 (Rattus norvegicus, UniProt P30191+P63079); assay: as §2
[16] = target: T3, Gamma-aminobutyric acid receptor subunit alpha-6/beta-3/gamma-2 (Rattus norvegicus); assay: (§3) Displacement of [3H]EBOB from rat GABA-A receptor alpha6beta3gamma2 expressed in HEK293 cell membranes after 90 mins in presence of GABA by liquid scintillation counting analysis
[17] = target: Gamma-aminobutyric acid receptor subunit alpha-6/beta-3/gamma-2 (Rattus norvegicus, UniProt P18508+P30191+P63079); assay: as §3
[18] = target: T1, Gamma-aminobutyric acid receptor subunit alpha-6/beta-3/delta (Rattus norvegicus); assay: (§4) Displacement of [3H]EBOB from rat GABA-A receptor alpha6beta3delta expressed in HEK293 cell membranes after 90 mins in presence of GABA by liquid scintillation counting analysis
[19] = target: T4, Gamma-aminobutyric acid receptor subunit alpha-6/beta-3/delta; assay: as §4
[20] = target: GABA A receptor alpha-6/beta-2/gamma-2 (Rattus norvegicus) (UniProt P18508+P30191+P63138); assay: Displacement of [3H]EBOB from rat GABA-A receptor alpha6beta2gamma2 expressed in HEK293 cell membranes at 10 uM after 90 mins by liquid scintillation counting analysis relative to control; summary of the method: as §1
[21] = target: T10, Gamma-aminobutyric acid receptor subunit alpha-6/beta-2 (Rattus norvegicus) (UniProt P30191+P63138); assay: Displacement of [3H]EBOB from rat GABA-A receptor alpha6beta2 expressed in HEK293 cell membranes at 10 uM after 90 mins by liquid scintillation counting analysis relative to control; summary of the method: as §1
[22] = target: Gamma-aminobutyric acid receptor subunit alpha-6/beta-2 (Rattus norvegicus, UniProt P30191+P63138); assay: Displacement of [3H]EBOB from rat GABA-A receptor alpha6beta2 expressed in HEK293 cell membranes after 90 mins by liquid scintillation counting analysis; summary of the method: as §1
[23] = target: Gamma-aminobutyric acid receptor subunit alpha-1/beta-3 (Rattus norvegicus) (UniProt P62813+P63079); assay: Displacement of [3H]EBOB from rat GABA-A receptor alpha1beta3 expressed in HEK293 cell membranes at 10 uM after 90 mins by liquid scintillation counting analysis relative to control; summary of the method: as §1
[24] = target: T5, Gamma-aminobutyric acid receptor subunit alpha-1/beta-3/gamma-2 (Rattus norvegicus); assay: Displacement of [3H]EBOB from rat GABA-A receptor alpha1beta3gamma2 expressed in HEK293 cell membranes at 10 uM after 90 mins by liquid scintillation counting analysis relative to control; summary of the method: as §1
[25] = target: T6, Gamma-aminobutyric acid receptor subunit alpha-1/beta-3/delta (Rattus norvegicus); assay: Displacement of [3H]EBOB from rat GABA-A receptor alpha1beta3delta expressed in HEK293 cell membranes at 10 uM after 90 mins by liquid scintillation counting analysis relative to control; summary of the method: as §1
[26] = target: T7, Gamma-aminobutyric acid receptor subunit alpha-4/beta-3 (Rattus norvegicus); assay: Displacement of [3H]EBOB from rat GABA-A receptor alpha4beta3 expressed in HEK293 cell membranes up to 10 uM after 90 mins by liquid scintillation counting analysis relative to control; summary of the method: as §1
[27] = target: T8, Gamma-aminobutyric acid receptor subunit alpha-4/beta-3/gamma-2 (Rattus norvegicus); assay: Displacement of [3H]EBOB from rat GABA-A receptor alpha4beta3gamma2 expressed in HEK293 cell membranes up to 10 uM after 90 mins by liquid scintillation counting analysis relative to control; summary of the method: as §1
[28] = target: T9, Gamma-aminobutyric acid receptor subunit alpha-4/beta-3/delta (Rattus norvegicus); assay: Displacement of [3H]EBOB from rat GABA-A receptor alpha4beta3delta expressed in HEK293 cell membranes up to 10 uM after 90 mins by liquid scintillation counting analysis relative to control; summary of the method: as §1
[29] = target: T10, Gamma-aminobutyric acid receptor subunit alpha-6/beta-2 (Rattus norvegicus); assay: Displacement of [3H]EBOB from rat GABA-A receptor alpha6beta2 expressed in HEK293 cell membranes up to 10 uM after 90 mins by liquid scintillation counting analysis relative to control; summary of the method: as §1
Rattus norvegicus = species: Rattus norvegicus; assay: Selectivity ratio of IC50 for rat GABA-A receptor alpha6beta3delta expressed in HEK293 cells to IC50 for rat GABA-A receptor alpha6beta2delta expressed in HEK293 cells; type: cell-based
[30] = target: T1, Gamma-aminobutyric acid receptor subunit alpha-6/beta-3/delta (Rattus norvegicus); assay: Displacement of [3H]EBOB from rat GABA-A receptor alpha6beta3delta expressed in HEK293 cell membranes up to 10 uM after 90 mins by liquid scintillation counting analysis relative to control; summary of the method: as §1
[31] = target: T2, Gamma-aminobutyric acid receptor subunit alpha-6/beta-3 (Rattus norvegicus); assay: Displacement of [3H]EBOB from rat GABA-A receptor alpha6beta3 expressed in HEK293 cell membranes up to 10 uM after 90 mins by liquid scintillation counting analysis relative to control; summary of the method: as §1

T4 sequence (P18506 whole entry): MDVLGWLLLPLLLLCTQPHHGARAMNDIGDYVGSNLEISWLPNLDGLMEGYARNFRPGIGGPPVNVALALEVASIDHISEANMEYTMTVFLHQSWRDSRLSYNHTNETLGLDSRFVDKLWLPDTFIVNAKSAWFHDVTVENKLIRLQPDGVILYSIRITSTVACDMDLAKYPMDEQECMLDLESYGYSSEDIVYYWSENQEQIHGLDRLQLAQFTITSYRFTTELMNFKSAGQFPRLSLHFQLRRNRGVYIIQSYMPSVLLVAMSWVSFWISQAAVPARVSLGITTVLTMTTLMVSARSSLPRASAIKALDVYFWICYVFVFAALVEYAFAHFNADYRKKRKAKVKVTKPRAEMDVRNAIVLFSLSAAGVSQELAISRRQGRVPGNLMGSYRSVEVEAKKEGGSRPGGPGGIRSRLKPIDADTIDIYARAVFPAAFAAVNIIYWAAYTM
T4 sequence (P30191 whole entry): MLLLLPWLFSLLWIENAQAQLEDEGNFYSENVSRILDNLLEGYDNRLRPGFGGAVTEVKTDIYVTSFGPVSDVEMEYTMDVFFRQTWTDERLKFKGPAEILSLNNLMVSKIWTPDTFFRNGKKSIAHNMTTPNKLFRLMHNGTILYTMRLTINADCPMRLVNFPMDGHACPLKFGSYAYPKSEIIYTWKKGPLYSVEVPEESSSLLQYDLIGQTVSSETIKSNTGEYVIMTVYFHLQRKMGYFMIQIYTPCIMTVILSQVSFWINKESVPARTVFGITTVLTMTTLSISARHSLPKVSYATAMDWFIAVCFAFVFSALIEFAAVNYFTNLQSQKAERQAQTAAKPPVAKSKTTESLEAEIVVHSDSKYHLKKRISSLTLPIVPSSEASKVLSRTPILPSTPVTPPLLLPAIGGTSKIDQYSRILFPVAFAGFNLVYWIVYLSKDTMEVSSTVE
T4 sequence (P63079 whole entry): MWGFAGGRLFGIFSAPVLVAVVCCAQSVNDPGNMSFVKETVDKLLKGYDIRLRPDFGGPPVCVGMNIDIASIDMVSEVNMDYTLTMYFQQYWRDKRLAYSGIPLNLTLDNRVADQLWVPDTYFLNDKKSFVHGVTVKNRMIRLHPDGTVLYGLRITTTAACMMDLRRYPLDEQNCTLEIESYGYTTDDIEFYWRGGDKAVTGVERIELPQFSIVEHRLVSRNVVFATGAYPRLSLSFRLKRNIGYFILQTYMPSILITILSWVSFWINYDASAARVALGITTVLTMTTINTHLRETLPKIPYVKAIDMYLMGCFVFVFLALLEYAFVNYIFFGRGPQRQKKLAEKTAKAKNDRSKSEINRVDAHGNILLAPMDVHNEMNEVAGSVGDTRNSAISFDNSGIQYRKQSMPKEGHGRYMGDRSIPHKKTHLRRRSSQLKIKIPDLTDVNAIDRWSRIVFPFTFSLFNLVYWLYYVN
Gamma-aminobutyric acid receptor subunit alpha-6/beta-3, sequence (P30191 whole entry): as the sequence (P30191 whole entry) above
Gamma-aminobutyric acid receptor subunit alpha-6/beta-3, sequence (P63079 whole entry): as the sequence (P63079 whole entry) above
Gamma-aminobutyric acid receptor subunit alpha-6/beta-2/delta, sequence (P18506 whole entry): as the sequence (P18506 whole entry) above
Gamma-aminobutyric acid receptor subunit alpha-6/beta-2/delta, sequence (P30191 whole entry): as the sequence (P30191 whole entry) above
Gamma-aminobutyric acid receptor subunit alpha-6/beta-2/delta, sequence (P63138 whole entry): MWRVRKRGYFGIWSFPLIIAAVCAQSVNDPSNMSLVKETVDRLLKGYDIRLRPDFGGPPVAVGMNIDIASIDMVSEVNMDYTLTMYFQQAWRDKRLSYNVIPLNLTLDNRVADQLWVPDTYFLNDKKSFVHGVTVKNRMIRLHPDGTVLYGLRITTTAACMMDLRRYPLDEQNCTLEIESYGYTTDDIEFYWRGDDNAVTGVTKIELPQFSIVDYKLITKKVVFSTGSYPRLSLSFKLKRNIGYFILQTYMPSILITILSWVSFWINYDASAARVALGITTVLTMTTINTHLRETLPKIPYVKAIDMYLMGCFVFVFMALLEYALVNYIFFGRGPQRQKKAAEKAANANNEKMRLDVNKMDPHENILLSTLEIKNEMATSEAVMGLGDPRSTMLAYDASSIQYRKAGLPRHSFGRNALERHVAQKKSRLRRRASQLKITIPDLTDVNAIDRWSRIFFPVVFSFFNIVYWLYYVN
Gamma-aminobutyric acid receptor subunit alpha-6/beta-3/gamma-2, sequence (P18508 whole entry): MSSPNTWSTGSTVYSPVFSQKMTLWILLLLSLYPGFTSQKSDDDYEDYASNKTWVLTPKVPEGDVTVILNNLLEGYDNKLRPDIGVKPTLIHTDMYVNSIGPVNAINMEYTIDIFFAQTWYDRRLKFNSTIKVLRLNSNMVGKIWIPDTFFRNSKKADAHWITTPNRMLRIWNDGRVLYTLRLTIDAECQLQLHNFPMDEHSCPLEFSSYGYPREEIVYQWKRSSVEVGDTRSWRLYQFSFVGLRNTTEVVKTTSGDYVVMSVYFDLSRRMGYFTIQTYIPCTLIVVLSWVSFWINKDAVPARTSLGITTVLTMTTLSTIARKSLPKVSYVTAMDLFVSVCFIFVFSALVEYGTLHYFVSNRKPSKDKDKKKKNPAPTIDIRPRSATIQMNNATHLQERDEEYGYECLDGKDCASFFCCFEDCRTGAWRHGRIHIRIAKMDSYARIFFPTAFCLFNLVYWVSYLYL
Gamma-aminobutyric acid receptor subunit alpha-6/beta-3/gamma-2, sequence (P30191 whole entry): as the sequence (P30191 whole entry) above
Gamma-aminobutyric acid receptor subunit alpha-6/beta-3/gamma-2, sequence (P63079 whole entry): as the sequence (P63079 whole entry) above
Gamma-aminobutyric acid receptor subunit alpha-6/beta-2, sequence (P30191 whole entry): as the sequence (P30191 whole entry) above
Gamma-aminobutyric acid receptor subunit alpha-6/beta-2, sequence (P63138 whole entry): as the sequence (P63138 whole entry) above

Imax [1]: 37%
inhibition [2]: inactive
Imax [3]: 15%
SMILES: O=C(Nc1c(-c2cccs2)nc2c(Br)cc(Br)cn12)c1ccc(OCCF)cc1

IC50 [4]: 2180 nM
IC50 [5]: 2430 nM
Imax [6]: 10%
Imax [7]: 54%
inhibition [8]: inactive
inhibition [9]: inactive
inhibition [10]: inactive
inhibition [11]: inactive
inhibition [12]: inactive
inhibition [13]: inactive
Imax [14]: 26%
IC50 [15]: 4070 nM
Imax [16]: 40%
IC50 [17]: 4340 nM
Imax [18]: 51%
IC50 [19]: 870 nM
Imax [20]: 13%
inhibition [21]: inactive
SMILES: CCCCOc1ccc(C(=O)Nc2c(-c3cccs3)nc3ccc(Br)cn23)cc1

IC50 [4]: 760 nM
IC50 [22]: 740 nM
IC50 [5]: 270 nM
inhibition [23]: inactive
inhibition [24]: inactive
inhibition [25]: inactive
inhibition [26]: inactive
inhibition [27]: inactive
inhibition [28]: inactive
Imax [29]: 33%
Imax [7]: 55%
Imax [14]: 57%
IC50 [15]: 1290 nM
Imax [16]: 44%
IC50 [17]: 1280 nM
Imax [18]: 55%
IC50 [19]: 490 nM
Imax [2]: 11%
Imax [30]: 53%
inhibition [20]: inactive
inhibition [3]: inactive
SMILES: O=C(Nc1c(-c2cccs2)nc2c(Br)cc(Br)cn12)c1ccc(OCCCCF)cc1
Ratio IC50 (Rattus norvegicus): 3

IC50 [4]: 1000 nM
inhibition [31]: inactive
inhibition [6]: inactive
Imax [30]: 38%
SMILES: O=C(Nc1c(-c2cccs2)nc2c(Br)cc(Br)cn12)c1ccc(OCCCF)cc1

Source: ChEMBL document CHEMBL4190374, “Structure-Function Evaluation of Imidazopyridine Derivatives Selective for δ-Subunit-Containing γ-Aminobutyric Acid Type A (GABAA) Receptors” (J Med Chem, 2018)
